From PubChem BioAssay
ABHD4 inh: ABHD4 (mouse) inhibition, primary FP screen. purified mABHD4, FP-Rh probe fluorescence polarization. 0.54% of 370,000 active. inhibition, % at 8.92 µM. AID 720543. Q8VD66;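 active = inhibition exceeding the mean over every tested compound plus 3 SD, cut at about 30% in these data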;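 also: 0% = plate median of compound wells and 100% = S159A mutant with DMSO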
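Test system: mABHD4 protein; Read-out basis: % inhibition; Incubation: 45 min + 60 min at 25 °C; Repeats: single replicate; Technique: fluorescence polarization with parallel and perpendicular emission, 525/598 nm; Compound: 8.92 µM, single dose; Benchmarks: full inhibition S159A mutant plus DMSO, zero as sample-well median.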
TCR CD3 inh: inhibitors of human TCR-CD3 interaction | TAMRA-labeled TCR probe fluorescence, biochemical | inhibition, % at 9.4 µM | 0.37% of 360,000 active | AID 651800; in the data active = inhibition above about 19%;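 also: recombinant mutant TCR 2C K166C tagged with TAMRA read by polarization; 0% = receptor in buffer alone and 100% = receptor with positive control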
DAGLB inhibitor: blocks human DAGLB lipase activity | Q8NCG7 | AID 504411 | inhibition, % at 5.17 µM | 0.059% of 340,000 active | HEK293T DAGLB membrane lysate, EnzChek fluorogenic substrate; in the data active = inhibition above about 34%;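 also: 0% = enzyme with vehicle and 100% = wells lacking enzyme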
HTRA1 inhibitor: blocks human HTRA1 serine peptidase; 0.5% of 340,000 active; inhibition, % at 5.96 µM; recombinant HTRA1, FP-rhodamine activity-based probe, fluorescence polarization; AID 504803; Q92743; in the data active = inhibition above about 36%;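 also: 0% = enzyme with DMSO and 100% = wells lacking enzyme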
SIAE inh: human SIAE inhibition, primary screen. 0.69% of 370,000 active. Q9HAT2. SIAE FP-Rh probe binding, fluorescence polarization. inhibition, % at 9.66 µM;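 active = inhibition above a cutoff: mean of compounds within the control limits plus 3 SD of those, cut at about 17% in these data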;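 also: 0% = plate median of compound wells and 100% = probe without SIAE protein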
Target sequence (Q9HAT2 whole entry, looked up): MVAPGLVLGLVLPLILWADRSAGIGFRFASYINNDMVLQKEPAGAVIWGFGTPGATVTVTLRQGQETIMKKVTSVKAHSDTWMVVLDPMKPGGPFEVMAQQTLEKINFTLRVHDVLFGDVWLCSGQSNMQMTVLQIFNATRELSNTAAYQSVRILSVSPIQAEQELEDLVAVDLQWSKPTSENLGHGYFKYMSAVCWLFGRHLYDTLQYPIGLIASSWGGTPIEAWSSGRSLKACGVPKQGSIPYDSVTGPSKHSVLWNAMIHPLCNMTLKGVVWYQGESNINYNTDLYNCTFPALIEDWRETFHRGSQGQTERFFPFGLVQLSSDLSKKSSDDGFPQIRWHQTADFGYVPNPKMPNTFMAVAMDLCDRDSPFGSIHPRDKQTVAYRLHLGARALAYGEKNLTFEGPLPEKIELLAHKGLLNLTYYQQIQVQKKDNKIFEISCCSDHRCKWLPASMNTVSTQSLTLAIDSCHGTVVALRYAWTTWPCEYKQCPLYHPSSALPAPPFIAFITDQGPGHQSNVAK
mABHD4 conf: confirmation of mouse ABHD4 inhibitors. shares compounds with ABHD4 inh. purified mABHD4, FP-Rh probe fluorescence polarization. inhibition, % at 8.92 µM. 55% of 1,800 active. AID 720658;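 active = mean inhibition across replicates above the hit cutoff set in the primary screen, cut at about 30% in these data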;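 also: 0% = wild-type ABHD4 with DMSO and 100% = catalytically dead S159A mutant with DMSO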
Active calls of the source: *; · = no result shown; ! = not confirmed by another sample. Only some compounds are listed: those with a hit (about 1.5% of all), similar ones and a draw of the others.

SMILES	ABHD4 inh	TCR CD3 inh	DAGLB inhibitor	HTRA1 inhibitor	SIAE inh	mABHD4 conf
O=C(c1cccc(S(=O)(=O)N2CCCC2)c1)N1CCN(c2ccccc2)CC1	-1.3	-2.5	-1.6	3.5	9.2	·
CCOC(=O)[C@]12CCCC=C1N(Cc1ccc(Cl)cc1Cl)C(=O)[C@H](CC(=O)NCCC(C)C)C2	-1.2	-2.5	·	·	4.2	·
CCCc1c(C(=O)Nc2ccc(OC)cc2)cnn1-c1ccccc1	-2.3	2.4	-5.9	-8.1	1.9	·
Cc1cccc(N/C=C/c2onc(C)c2[N+](=O)[O-])c1	4.3	-0.2	10.8	-2.5	-6.7	·
Cc1cc(-c2n[nH]c(=S)n2N=Cc2cccc(OCc3ccccc3)c2)n[nH]1	7.2	·	·	·	4.0	·
CC(C)[C@H](NS(=O)(=O)c1ccc(F)cc1F)C(=O)N1CCC[C@H]1C(=O)NCc1ccccc1	-1.1	-4.7	·	·	-0.8	·
NC(=Nc1ccc(N)cc1)C(N)=Nc1ccc(N)cc1	31.0*	-5.5	-1.7	13.4	8.9	-3.0
COC(=O)C1=C(C)N(Cc2ccc(C)cc2)C(=O)/C1=C\c1ccc(O)c(OC)c1	33.4*	9.5	1.1	1.1	5.0	46.6*
CC(=O)CC[C@@H]1CC[C@]2(CCCN(C(=O)C(C)(C)C)C2)O1	4.0	·	·	·	7.5	·
Cc1ccc(C(=O)NN2C(=O)/C(=C/c3cn(C)c4ccccc34)SC2=S)cc1	-1.2	-3.4	-5.7	-3.2	-0.9	·
CC(C)C1Nc2ccc(C(=O)O)cc2C2C=CCC21 (configuration not stated)	44.5*	-0.3	1.6	24.2	3.1	37.5*
CCN(Cc1ccccc1)C(=O)COC(=O)c1cc(S(=O)(=O)Nc2ccccc2OC)ccc1O	30.9*	2.6	-1.9	3.5	-6.8	43.9*
COc1cc(OC)cc(C(=O)Nc2nc3ccccc3[nH]2)c1	35.6*	4.3	1.2	-6.3	0.7	30.9*
O=C1OC(/C(=C\Nc2cc(Cl)ccc2O)[N+](=O)[O-])c2ccccc21 (configuration not stated)	42.0*	-0.7	1.2	5.5	4.5	7.9
COc1cccc(-c2nc(NCC3CCCO3)c3ccccc3n2)c1O (configuration not stated)	32.6*	-1.6	0.6	16.8	9.3	34.3*
NC(=O)c1ccc(NC(=O)COc2cccc3c2CCNC3=O)cc1	104.9*	0.8	-1.5	-2.7	-2.2	2.4
CCc1cc2c(=O)c(-c3nc4ccccc4n3C)c(C)oc2cc1OC(C)=O	-6.1	4.4	0.9	10.2	-3.1	·
O=c1ccn2c(n1)OC1CC2OC1COC(c1ccccc1)(c1ccccc1)c1ccccc1 (configuration not stated)	-10.3	-5.4	·	·	-0.7	·
CCOc1ccc(C(=O)Nc2nc3ccccc3[nH]2)cc1OCC	35.4*	-4.2	-3.1	-3.3	-1.4	40.2*
Cc1cc(C(=O)O)ccc1-n1c(C)cc(/C=C(/C#N)C(=O)Nc2ccccc2)c1C	45.8*	4.1	·	·	-1.3	3.4
N#CC1=C(N)n2c(s/c(=C\c3ccco3)c2=O)=C(C#N)C1c1ccco1 (configuration not stated)	31.7*	7.4	8.3	19.6	6.5	-19.8
CCn1c(C)nc2cc(C(=O)N/N=C/c3cccc(OC)c3O)ccc21	2.6	0.1	3.8	24.1	-2.3	·
CCn1cc(C(=O)OC)c(=O)c2cc(S(=O)(=O)N(C)C3CCCCC3)ccc21	1.3	-0.9	2.8	2.5	-2.9	·
C[C@@H]1Cc2cc(O)c(O)c(O)c2C(=O)O1	27.8	·	·	·	5.6	·
Cc1ccn2c(NC3CCCCC3)c(-c3cccc(-c4cccc(Cl)c4)c3)nc2c1	37.8*	-5.5	-16.6	-7.0	1.7	53.8*
SMILES	ABHD4 inh	TCR CD3 inh	DAGLB inhibitor	HTRA1 inhibitor	SIAE inh	mABHD4 conf
CC(C)CNS(=O)(=O)CC1NCc2ccccc21 (configuration not stated)	-6.1	·	·	·	-2.1	·
O=C(NCc1ccco1)C1CCN(S(=O)(=O)c2ccccc2C(F)(F)F)CC1	-1.0	-3.1	-1.1	-1.2	0.0	·
c1ccc(-c2ccc(C3=Nn4c(nnc4-c4ccncc4)SC3)cc2)cc1	-26.3	·	·	·	-17.3	·
Cc1csc(NC(=O)c2cccc(Cn3nc(C)c(Br)c3C)c2)n1	49.9*	-6.9	-1.4	-43.9	1.5	-5.7
O=C(Nc1cc([N+](=O)[O-])ccc1O)c1ccc2c(c1)C(=O)N(Cc1ccco1)C2=O	38.0*	13.3	14.7	4.3	2.0	50.8*
COC(=O)[C@]12C[C@H](CC(=O)N3CCC(c4ccccc4)CC3)C(=O)N(Cc3ccc4c(c3)OCO4)C1=C[C@H](C(C)(C)C)O[C@@H]2C	-5.5	4.1	·	·	2.5	·
O=C(NNC(=S)NC(=O)c1cccnc1)c1ccccc1	13.6	15.4	-0.6	7.1	7.9	·
CCCCNc1c(-c2ccc(OC)c(SC3CCCCC3)c2)nc2cc(C)ccn12	30.0*	8.6	-8.2	5.5	12.4	37.0*
O=C(NNC(=O)c1nc2ccccc2[nH]1)OCc1ccccc1	36.2*	0.0	-1.4	3.2	5.3	12.6
CCOC(=O)C1=C(N)n2c(s/c(=C/c3ccco3)c2=O)=C(C(=O)OC)C1c1ccco1 (configuration not stated)	39.1*	3.5	3.1	9.4	7.7	-6.8
CCCCNc1c(-c2ccc(SC3CCCCC3)cc2)nc2cnccn12	33.8*!	1.1	-4.2	-17.2	13.8	14.2
CN(C)/C=C1\C(=O)N(c2ccc(Cl)c(Cl)c2)CS1(=O)=O	1.6	-5.1	2.4	1.9	-3.0	·
N#Cc1c(N)nc2c3c(sc(=N)c2c1N)NC(=O)CC3c1ccccc1 (configuration not stated)	30.5*	17.0	4.9	25.8	-1.9	-77.0
Fc1ccc(C2=NN(c3ccccc3)C(c3ccco3)C2)cc1 (configuration not stated)	7.1	2.0	-6.9	-11.3	3.3	·
Nc1cc2c(cc1Cl)-c1ccc(Cl)cc1C2=O	5.8	-4.1	5.4	7.5	0.7	·
CC1(C)CC(NC(=O)COc2ccc(Cl)cc2Cl)CC(C)(C)N1	-2.7	1.1	-1.6	-5.0	3.9	·
CC(=O)c1ccc(N2CCN(c3ncc(C(F)(F)F)cc3Cl)CC2)cc1	-5.7	-0.2	-7.2	-6.9	0.7	·
CCC(C)C(=O)Nc1nc(C)c(-c2csc(Nc3cc(OC)ccc3OC)n2)s1 (configuration not stated)	38.4*	-0.6	1.1	15.2	13.1	62.3*
O=C(COC(=O)c1ccccc1)Nc1ncc([N+](=O)[O-])s1	38.8*	8.9	5.4	10.6	-8.7	40.5*
O=C(N/N=C1\C/C(=N\NC(=O)c2ccncc2)c2ccccc21)c1ccncc1	38.5*	-5.4	4.3	28.8	6.6	29.0
CCOc1ccc(C(=O)Nc2cc(-c3nc4ccccc4[nH]3)ccc2C)cc1[N+](=O)[O-]	-77.6	15.6	-6.3	-78.8	-118.1	·
O=C(O)[C@H]1CCCN1C(=O)c1ccccc1N1C(=O)[C@@H]2Cc3c([nH]c4ccccc34)C(c3cccc(Cl)c3)N2C1=O (some centres not stated)	-31.5	-3.5	1.5	-9.8	-50.0	·
Cc1cc(O)ccc1N/C=C/c1onc(C)c1[N+](=O)[O-]	55.6*	7.8	25.4	34.5	3.6	0.1
O=C(NCc1ccccc1)[C@@H]1CCCN1C(=O)[C@H]1CCCN1C(=O)c1ccccc1	-0.9	1.5	·	·	0.7	·
